The values that follow come from ChEMBL document CHEMBL2057141, “Imidazolopiperazines: lead optimization of the second-generation antimalarial agents” (J Med Chem, 2012).

The test system of series [1] is Plasmodium falciparum. The series is described as follows: Antimalarial activity against Plasmodium falciparum 3D7 after 72 hrs by SYBR green fluorescence assay. The conditions noted are these: 3D7, 72 h. Format: functional, organism-based. The method, boiled down:
(§1)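 P. falciparum grown in O+ erythrocytes, screened in medium without human serum plus 0.5% Albumax II. Twelve-point half-log dilutions up to 10 μM final. 0.3% parasitemia, 2.5% hematocrit; 72 h at 37 °C under low-oxygen gas. Lysis buffer with SYBR Green added, 24 h at 25 °C, fluorescence read at 485/530 nm.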

Series [2] deals with Plasmodium falciparum. The series is described as follows: Antimalarial activity against Plasmodium falciparum W2 after 72 hrs by SYBR green fluorescence assay. Format: functional, organism-based. The conditions noted are these: W2, 72 h. The procedure, abridged: as §1
Series [3] deals with Plasmodium berghei. Nature of the series: Antimalarial activity against Plasmodium berghei ANKA expressing GFP infected in NMRI mouse assessed as increase of mouse survival at 30 mg/kg, po administered 24 hrs post infection qd for 3 days (reference value: 6 to 7 days). Format: functional.
In series [4] the test system is Plasmodium berghei. The series is described as follows: Antimalarial activity against Plasmodium berghei ANKA expressing GFP infected in NMRI mouse assessed as increase of mouse survival at 30 mg/kg, po administered 24 hrs post infection (reference value: 6 to 7 days). Format: functional.
Series [5] concerns Plasmodium berghei. Nature of the series: Antimalarial activity against Plasmodium berghei ANKA expressing GFP infected in NMRI mouse assessed as reduction of parasite level in blood at 100 mg/kg, po administered 24 hrs post infection measured after 72 hrs post infection by flow cytometry. Format: functional. More on the design: scale not given: the % may be the effect or the level left. The procedure, abridged: (§2)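 Female NMRI mice (20–22 g, n=3) are infected i.v. with 2×10^7 P. berghei GFP ANKA-infected erythrocytes. Oral compound in 75% PEG300/25% D5W is given at 10 mL/kg, once at 24 h or daily at 24/48/72 h post-infection. Parasitemia is read by flow cytometry at 72 h (single dose) or 96 h (triple dose). Activity is % reduction of mean parasitemia versus untreated controls.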

For series [6], the system named is Plasmodium berghei. The series is described as follows: Antimalarial activity against Plasmodium berghei ANKA expressing GFP infected in NMRI mouse assessed as reduction of parasite level in blood at 30 mg/kg, po administered 24 hrs post infection measured after 72 hrs post infection by flow cytometry. Format: functional. More on the design: scale not given: the % may be the effect or the level left. The method, boiled down: as §2

Series [7] deals with Plasmodium berghei. The series is described as follows: Antimalarial activity against Plasmodium berghei ANKA expressing GFP infected in NMRI mouse assessed as reduction of parasite level in blood at 30 mg/kg, po administered 24 hrs post infection qd for 3 days measured after 96 hrs post infection by flow cytometry. Format: functional. Set-up: scale not given: the % may be the effect or the level left. The method, boiled down:
as §2

Series [8] deals with Plasmodium berghei. The series is described as follows: Antimalarial activity against Plasmodium berghei ANKA expressing GFP infected in NMRI mouse assessed as increase of mouse survival at 100 mg/kg, po administered 24 hrs post infection (reference value: 6 to 7 days). Format: functional.
Series [9] in a line: Permeability of the compound by PAMPA. Format: ADME. The procedure, abridged:
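PAMPA in 96-well filter plates. Permeated compound quantified by UV absorbance at 260–290 nm. Reported as percentage absorbed.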

A short description of series [10]: Apparent permeability across basolateral to apical side in human Caco2 cells by LC/MS analysis. Format: ADME, cell-based. The conditions noted are these: Caco-2. The procedure, abridged: (§3)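 Caco-2 monolayers in 96-well format. Compound measured in apical and basolateral chambers by LC/MS, giving Papp in the A–B and B–A directions. Values reported in cm/s × 10⁶.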

Series [11] is described as follows: Metabolic stability in mouse liver microsomes assessed as hepatic extraction ratio by LC/MS/MS analysis. Format: ADME, Microsome. The method, boiled down: (§4)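 Liver microsomes (human, mouse, rat). Compound depletion followed by LC/MS/MS. Loss of parent used to derive in vitro half-life and hepatic extraction ratio.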
Series [12] can be described thus: Metabolic stability in human liver microsomes assessed as hepatic extraction ratio by LC/MS/MS analysis in presence of CYP. Format: ADME, Microsome. The procedure, abridged:
as §4

Series [13] in a line: Apparent permeability across apical to basolateral side in human Caco2 cells by LC/MS analysis. The settings on record: Caco-2. Format: ADME, cell-based. The procedure, abridged:
as §3

A short description of series [14]: Metabolic stability in rat liver microsomes assessed as hepatic extraction ratio by LC/MS/MS analysis in presence of CYP. Format: ADME, Microsome. The procedure, abridged: as §4
A short description of series [15]: Metabolic stability in mouse liver microsomes assessed as hepatic extraction ratio by LC/MS/MS analysis in presence of CYP. Format: ADME, Microsome. The procedure, abridged: as §4
Series [16] concerns Mus musculus. Nature of the series: AUC (0 to 24 hrs) in Balb/c mouse at 5 mg/kg, iv. The settings on record: in vivo. Set-up: time < 24 hr, dose 5 mg/kg, route intravenous. Format: ADME, organism-based, Plasma. The procedure, abridged: (§5)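 Male Balb/c mice (n = 3 per group). Compound as a 2.5 mg/mL solution in PEG300/D5W 3:1, filtered. Given by lateral tail vein at 5 mg/kg (2 mL/kg) or orally at 20 mg/kg (8 mL/kg). Six serial 50 μL retro-orbital blood samples to 24 h, heparinized plasma. Plasma extracted with acetonitrile:methanol 3:1 with internal standard, LC-MS/MS. Noncompartmental analysis; F = AUCpo×dose_iv/AUCiv×dose_po.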

The subject of series [17] is Mus musculus. Nature of the series: AUC (0 to 24 hrs) in Balb/c mouse at 20 mg/kg, po. Format: ADME, organism-based, Plasma. More on the design: time < 24 hr, dose 20 mg/kg, route oral. The conditions noted are these: in vivo. The method, boiled down:
as §5

Series [18] in a line: Tmax in Balb/c mouse at 20 mg/kg, po. More on the design: dose 20 mg/kg, route oral. The conditions noted are these: in vivo. Format: ADME, organism-based. The method, boiled down: as §5
A short description of series [19]: Cmax in Wistar rat at 10 mg/kg, po. Format: ADME, organism-based. More on the design: dose 10 mg/kg, route oral. The settings on record: Wistar, in vivo. The procedure, abridged:
(§6)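 Rat snapshot PK: two Wistar rats dosed orally at 10 mg/kg, formulated at 2.5 mg/mL in 75% PEG300/25% D5W. Blood (100 μL) taken at 0.5, 1, 3 and 5 h post dose. Plasma pooled by sampling time, then analysed by LC-MS/MS.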

A short description of series [20]: Cmax in Balb/c mouse at 20 mg/kg, po. Set-up: dose 20 mg/kg, route oral. The settings on record: in vivo. Format: ADME, organism-based. The method, boiled down: as §5
A short description of series [21]: AUC (0 to 5 hrs) in Wistar rat at 10 mg/kg, po. Format: ADME, organism-based. The settings on record: plasma. More on the design: dose 10 mg/kg, route oral.
Series [22] can be described thus: Volume of distribution in Balb/c mouse at 5 mg/kg, iv. Format: ADME, organism-based. More on the design: dose 5 mg/kg, route intravenous. The settings on record: in vivo. The procedure, abridged: as §5
The subject of series [23] is Mus musculus. Nature of the series: Oral bioavailability in Balb/c mouse at 20 mg/kg. Format: ADME, organism-based. The conditions noted are these: in vivo. The procedure, abridged:
as §5

Series [24] can be described thus: Half life in Balb/c mouse at 5 mg/kg, iv. Format: ADME, organism-based. More on the design: dose 5 mg/kg, route intravenous. The settings on record: in vivo. The procedure, abridged: as §5
A short description of series [25]: Half life in Balb/c mouse at 20 mg/kg, po. More on the design: dose 20 mg/kg, route oral. Format: ADME, organism-based. The settings on record: in vivo. The procedure, abridged: as §5
Series [26] in a line: Clearance in Balb/c mouse plasma at 5 mg/kg, iv. Format: ADME, organism-based. Set-up: dose 5 mg/kg, route intravenous. The method, boiled down: as §5
Series [27] has as its system Rattus norvegicus. Nature of the series: Dose normalized AUC (0 to 5 hrs) in Wistar rat at 10 mg/kg, po. Format: ADME, organism-based. More on the design: dose 10 mg/kg, route oral. The conditions noted are these: in vivo. The method, boiled down:
as §6

`CC(C)[C@@H]1c2nc(-c3ccc(F)cc3)c(Nc3ccc(F)c(Cl)c3)n2CCN1C(=O)CN`: the EC50 in series [1] turned out to be 0.168 µM; in [2], 0.202 µM.

Turning to `CCN(CC)CCCC(C)Nc1ccnc2cc(Cl)ccc12` (configuration not stated) [CHLOROQUINE], the Survival in series [3] was found to be 13.6 days; in series [4], 9 days; in [8], 12.5 days. The Activity in series [5] is given as 99.6%; in series [6], 99.5%; in [7], 99.8%.

For `Cc1ccc(Nc2c(-c3ccc(F)cc3)nc3n2CCNC3)cc1`, the permeability in [9] came out at 99.5%. Moreover, the results for the EC50 in series [1] and in [2] were 0.161 µM and 0.178 µM, respectively. Moreover, the Papp B→A in series [10] amounted to 23.6 nm/s. In addition, the hepatic extraction ratio in series [11] worked out at 0.8; in [12], 0.79; in series [14], 0.96; in series [15], 0.87. The Papp A→B in series [13] amounted to 82 nm/s.

Regarding `Cc1ccc(Nc2c(-c3ccc(F)cc3)nc3n2CCN(C(=O)CN)C3(C)C)cc1`, the EC50 was determined as 0.008 µM in series [1] and 0.006 µM in series [2].

As to `NCC(=O)N1CCn2c(nc(-c3ccc(F)cc3)c2Nc2ccc(F)cc2)C1`, in [9], the permeability was determined as 52%. The figures for the AUC in series [16] and in [17] were 1072 nM·h and 965 nM·h, respectively. Also, the EC50 was 0.024 µM in series [1] and 0.023 µM in series [2].

As for `C[C@H]1[C@H](OC(=O)CCC(=O)O)O[C@@H]2O[C@@]3(C)CC[C@H]4[C@H](C)CC[C@@H]1[C@@]24OO3` [ARTESUNATE], the values for the Survival in series [3], in series [4] and in series [8] were 12.2 days, 5.8 days and 7 days, respectively. In addition, the figures for the Activity in [6] and in series [7] were 95.6% and 99%, respectively.

The molecule `CC1(C)NCCn2c1nc(-c1ccc(F)cc1)c2Nc1ccc(F)cc1` had a permeability in [9] of 99.9%. In addition, the figures for the AUC in [16] and in series [17] were 9090 nM·h and 19447 nM·h, respectively. Also, the Tmax in [18] was determined as 1 h. The EC50 in series [1] and in series [2] was 0.005 µM each time. Moreover, the Survival stood at 12 days in series [3], 7 days in [4] and 9.7 days in series [8]. For the same molecule, the hepatic extraction ratio in series [11] was 0.8; in series [12] it was 0.92; in series [14] it was 0.92; in [15] it was 0.8. In addition, the values for the highest concentration (Cmax) in series [19] and in series [20] were 0.202 µM and 6.4 µM, respectively. Besides, the Activity in series [6] was 90%. Moreover, the AUC(0-t) at 4 h in series [21] is 423 nM·h. Besides, the Vd in series [22] came to 1.2 L/kg. In [23], this molecule displayed an F of 53%. The half-life is 0.8 h in [24] and 2.95 h in series [25]. Besides, in series [26], the clearance is 1.55 L/h/kg. Further, the AUC/dose in series [27] is on record as 0.9 min.ug/ml/(mg/kg).

`CC(C)(N)C(=O)N1CCn2c(nc(-c3ccc(F)cc3)c2Nc2ccc(F)cc2)C1(C)C` gave a permeability in series [9] of 99.5%. Moreover, the EC50 in series [1] amounted to 0.01 µM; in [2] it was 0.009 µM. Further, in series [10], the Papp B→A was determined as 9.7 nm/s. For the same molecule, the Papp A→B in series [13] was determined as 12 nm/s.

Regarding `Cc1ccc(Nc2c(-c3ccc(F)cc3)nc3n2CCNC3(C)C)cc1`, the permeability in series [9] was 99.9%. Besides, the EC50 in [1] and in series [2] was 0.013 µM throughout. Also, the Papp B→A in series [10] came to 69.6 nm/s. The hepatic extraction ratio in series [11] was 0.77; in series [12] it was 0.88; in series [14], 0.93; in series [15], 0.87. Besides, the Papp A→B in series [13] was 156 nm/s.

As for `CC1(C)CN(C(=O)CN)Cc2nc(-c3ccc(F)cc3)c(Nc3ccc(F)cc3)n21`, the results for the EC50 in series [1] and in [2] were 0.08 µM and 0.076 µM, respectively.

With `Cc1ccc(Nc2c(-c3ccc(F)cc3)nc3n2CC(=O)NC3(C)C)cc1`, the values for the EC50 in series [1] and in [2] were 0.138 µM and 0.136 µM, respectively. The hepatic extraction ratio in [11] and in series [15] was 0.72 throughout.
